Experimental data as given in ChEMBL document CHEMBL2034924, “Optimization of a Potent, Orally Active S1P1 Agonist Containing a Quinolinone Core” (ACS Med Chem Lett, 2012).
Converted amounts (≈) assume the structure as drawn.

Columns and labels:
[1] = target: T1, Sphingosine 1-phosphate receptor 1 (Homo sapiens, UniProt P21453); experiment: Agonist activity at human S1P1 receptor expressed in human U2OS cells co-expressing eGFP assessed as receptor internalization after 1 hr; assay type: functional, cell-based
Procedure, shortened: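 U2OS cells expressing an hS1P1-GFP fusion protein; the read-out was receptor internalization. EC50 is the molar concentration giving a half-maximal response.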

[2] = target: T1, Sphingosine 1-phosphate receptor 1; experiment: Agonist activity at human S1P1 receptor expressed in human U2OS cells co-expressing eGFP assessed as receptor internalization after 1 hr relative to 1-(4-(6-benzylbenzofuran-2-yl)-3-fluorobenzyl)azetidine-3-carboxylic acid; assay type: functional, cell-based
[3] = target: T2, Sphingosine 1-phosphate receptor 3 (Homo sapiens, UniProt Q99500); experiment: Agonist activity at human S1P3 receptor expressed in CHO cells coexpressing Gq/i5 G-protein assessed as Ca2+ mobilization after 60 to 90 mins by FLIPR assay; assay type: functional, cell-based
Procedure, shortened: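 Ca2+ mobilization in CHO-K1 cells transfected with hS1P3/Gq/i5. EC50 is the molar concentration giving a half-maximal response.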

[4] = Solubility of the compound in simulated intestinal fluid at pH 6.8 after 2 to 3 days by HPLC analysis; assay type: physicochemical
[5] = Apparent permeability of the compound across pig LLC-PK1 cells; assay type: ADME, cell-based, Sus scrofa
Procedure, shortened: (§1)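 Parental porcine proximal tubule LLC-PK1 cell line. Apparent permeability was measured, and the efflux ratio was derived from it.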

[6] = Efflux ratio of permeability in pig LLC-PK1 cells; assay type: ADME, cell-based, Sus scrofa; procedure, shortened: as §1
[7] = Plasma protein binding in rat; assay type: ADME, cell-free; settings: read-out: PPB (converted)
[8] = Intrinsic clearance in rat liver microsomes at 1 uM after 30 mins; assay type: ADME, Microsome; settings: read-out: CLH
Rattus norvegicus [9] = experiment: Lymphopenic activity in Lewis rat assessed as reduction in peripheral blood lymphocyte counts at 1 mg/kg, po measured 24 hrs post dosing relative to control; assay type: functional; parameters: scale not given: the % may be the effect or the level left
Procedure, shortened: (§2)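 Female Lewis rats (N = 5/group) received a single oral dose of 1 mg/kg in 20% captisol, 1% HPMC, 1% pluronic F68, pH 2.1 with MSA. Peripheral lymphocyte count is given as percent-of-control reduction versus vehicle at 24 h. Total plasma drug concentration was measured at 24 h. Statistics used ANOVA/Dunnett versus vehicle.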

[10] = Plasma concentration in Lewis rat at 1 mg/kg, po measured 24 hrs post dosing; assay type: ADME, organism-based; parameters: dose 1 mg/kg, route oral; settings: Lewis, plasma; procedure, shortened: as §2
[11] = target: T2, Sphingosine 1-phosphate receptor 3; experiment: Agonist activity at human S1P3 receptor expressed in CHO cells coexpressing Gq/i5 G-protein assessed as Ca2+ mobilization at 25 uM after 60 to 90 mins by FLIPR assay; assay type: functional, cell-based
[12] = target: T2, Sphingosine 1-phosphate receptor 3; experiment: Agonist activity at human S1P3 receptor expressed in CHO cells coexpressing Gq/i5 G-protein assessed as Ca2+ mobilization after 60 to 90 mins by FLIPR assay relative to 0.2 uM S1P
Rattus norvegicus [13] = experiment: Lymphopenic activity in Lewis rat assessed as reduction in peripheral blood lymphocyte counts at 3 mg/kg, po measured 24 hrs post dosing relative to control; assay type: functional; parameters: scale not given: the % may be the effect or the level left
Procedure, shortened: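 Female Lewis rats (N = 3/group) received a single oral dose in 20% captisol/1% HPMC/1% pluronic F68, pH 2, with MSA. Blood lymphocyte counts and plasma concentration were measured at 24 h, reported as mean ± SE. Comparison was versus vehicle by ANOVA/Dunnett, P < 0.05.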

[14] = Clearance in C57BL/6 mouse at 1 mg/kg, iv and 3 mg/kg, po; assay type: ADME, organism-based; settings: in vivo
Procedure, shortened: (§3)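 Female C57BL/6 mice. IV dosing used 40% hydroxypropyl β-cyclodextrin/60% water. Oral dosing used 1% HPMC/1% pluronic F68/20% HPBCD/78% water with MSA, pH 2.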

[15] = Volume of distribution at steady state in C57BL/6 mouse at 1 mg/kg, iv; assay type: ADME, organism-based; parameters: dose 1 mg/kg, route intravenous; settings: in vivo, read-out: Vdss; procedure, shortened: as §3
[16] = Mean residence time in C57BL/6 mouse at 1 mg/kg, iv; assay type: ADME, organism-based; parameters: dose 1 mg/kg, route intravenous; settings: in vivo; procedure, shortened: as §3
[17] = AUC (0 to infinity) in C57BL/6 mouse at 3 mg/kg, po; assay type: ADME, organism-based; parameters: time infinity, dose 3 mg/kg, route oral; settings: plasma; procedure, shortened: as §3
[18] = Oral bioavailability in C57BL/6 mouse at 3 mg/kg; assay type: ADME, organism-based; settings: in vivo; procedure, shortened: as §3
[19] = Clearance in Sprague-Dawley rat at 1 mg/kg, iv and 2 mg/kg, po; assay type: ADME, organism-based; settings: in vivo
Procedure, shortened: (§4)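 Male Sprague-Dawley rats. IV doses were given in DMSO. Oral doses were given in 20% Captisol/1% Tween 80, pH 2, with MSA. Plasma was collected up to 48 h after dosing.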

[20] = Volume of distribution at steady state in Sprague-Dawley rat at 1 mg/kg, iv; assay type: ADME, organism-based; parameters: dose 1 mg/kg, route intravenous; settings: in vivo, read-out: Vdss; procedure, shortened: as §4
[21] = Mean residence time in Sprague-Dawley rat at 1 mg/kg, iv; assay type: ADME, organism-based; parameters: dose 1 mg/kg, route intravenous; settings: in vivo; procedure, shortened: as §4
[22] = AUC (0 to infinity) in Sprague-Dawley rat at 2 mg/kg, po; assay type: ADME, organism-based; parameters: time infinity, dose 2 mg/kg, route oral; settings: plasma; procedure, shortened: as §4
[23] = Oral bioavailability in Sprague-Dawley rat at 2 mg/kg; assay type: ADME, organism-based; settings: in vivo; procedure, shortened: as §4
[24] = AUC (0 to infinity) in Sprague-Dawley rat at 100 mg/kg, po; assay type: ADME, organism-based; parameters: time infinity, dose 100 mg/kg, route oral; settings: plasma; procedure, shortened: as §4
[25] = Oral bioavailability in Sprague-Dawley rat at 100 mg/kg; assay type: ADME, organism-based; settings: in vivo; procedure, shortened: as §4
[26] = Clearance in nonhuman primates at 4 mg/kg, iv and 10 mg/kg, po; assay type: ADME, organism-based; settings: in vivo
Procedure, shortened: (§5)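 Pharmacokinetics in male nonhuman primates. IV vehicle was 40% hydroxypropyl β-cyclodextrin/60% water with MSA, pH 3. Oral vehicle was 1% HPMC/1% pluronic F68/20% HPBCD/78% water with MSA, pH 2.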

[27] = Volume of distribution at steady state in nonhuman primates at 4 mg/kg, iv; assay type: ADME, organism-based; parameters: dose 4 mg/kg, route intravenous; settings: in vivo, read-out: Vdss; procedure, shortened: as §5
[28] = Mean residence time in nonhuman primates at 4 mg/kg, iv; assay type: ADME, organism-based; parameters: dose 4 mg/kg, route intravenous; settings: in vivo; procedure, shortened: as §5
[29] = AUC (0 to infinity) in nonhuman primates at 10 mg/kg, po; assay type: ADME, organism-based; parameters: dose 10 mg/kg, route oral, time infinity; settings: plasma; procedure, shortened: as §5
[30] = Oral bioavailability in nonhuman primates at 10 mg/kg; assay type: ADME, organism-based; settings: in vivo; procedure, shortened: as §5
[31] = Half life in Sprague-Dawley rat at 100 mg/kg, po; assay type: ADME, organism-based; parameters: dose 100 mg/kg, route oral; settings: in vivo; procedure, shortened: as §4
[32] = Half life in Sprague-Dawley rat at 1 to 2 mg/kg, iv and po; assay type: ADME, organism-based; parameters: dose 1-2 mg/kg, route oral; settings: in vivo; procedure, shortened: as §4

T2 sequence (Q99500 whole entry): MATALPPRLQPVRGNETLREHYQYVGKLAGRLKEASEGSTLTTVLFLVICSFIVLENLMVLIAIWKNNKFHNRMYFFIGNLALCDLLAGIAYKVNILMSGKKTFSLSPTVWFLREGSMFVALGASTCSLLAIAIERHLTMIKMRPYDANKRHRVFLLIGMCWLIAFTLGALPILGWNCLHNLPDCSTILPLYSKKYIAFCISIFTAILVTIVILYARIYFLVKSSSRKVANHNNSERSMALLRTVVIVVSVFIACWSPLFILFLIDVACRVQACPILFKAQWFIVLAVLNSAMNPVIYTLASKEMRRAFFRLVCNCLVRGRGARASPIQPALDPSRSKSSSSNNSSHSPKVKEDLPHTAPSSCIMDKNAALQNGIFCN
T1 sequence (P21453 whole entry, the tested form may be a part): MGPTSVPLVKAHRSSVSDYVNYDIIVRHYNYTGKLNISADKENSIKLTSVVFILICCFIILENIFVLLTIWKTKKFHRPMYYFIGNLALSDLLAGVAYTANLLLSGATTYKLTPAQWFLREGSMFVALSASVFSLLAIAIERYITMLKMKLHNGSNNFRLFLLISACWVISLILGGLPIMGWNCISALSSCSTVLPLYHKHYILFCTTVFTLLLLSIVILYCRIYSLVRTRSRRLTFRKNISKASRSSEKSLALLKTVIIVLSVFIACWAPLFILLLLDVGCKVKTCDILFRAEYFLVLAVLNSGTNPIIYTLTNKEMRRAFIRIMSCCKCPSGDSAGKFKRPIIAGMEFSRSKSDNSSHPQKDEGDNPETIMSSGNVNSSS

## Cn1cc(C(=O)Nc2ccc(-c3ccccc3)c(C(F)(F)F)c2)c(=O)c2ccc(CO)cc21
[1]
  EC50: 18 nM
[2]
  Efficacy: 125%
[3]
  EC50: > 25000 nM
[4]
  solubility: 27 µg/mL (≈ 59.7 µM)
[5]
  Papp: 2.8 ×10⁻⁶ cm/s
[6]
  efflux ratio: 1
[7]
  fraction unbound: 0.076
[8]
  microsomal CLint at 1 µM: < 14 µL/min/mg
Rattus norvegicus [9]
  Activity: -44%
[10]
  concentration at 24 h: 65 ng/mL
[11]
  Activity: < 10%

## Cn1cc(C(=O)Nc2ccc(-c3ccccc3)c(C(F)(F)F)c2)c(=O)c2cnccc21
[3]
  EC50: > 25000 nM
[4]
  solubility: 5 µg/mL (≈ 11.8 µM)
[7]
  fraction unbound: 0.083
[8]
  microsomal CLint at 1 µM: < 14 µL/min/mg
Rattus norvegicus [9]
  Activity: -64%
[11]
  Activity: < 10%

## Cn1cc(C(=O)Nc2ccc(-c3ccccc3)c(C(F)(F)F)c2)c(=O)c2ccc(CCC(=O)O)cc21
[1]
  EC50: 4 nM
[2]
  Efficacy: 85%
[3]
  EC50: 940 nM
[4]
  solubility: 200 µg/mL (≈ 404 µM)
[5]
  Papp: 1.6 ×10⁻⁶ cm/s
[6]
  efflux ratio: 1
[7]
  fraction unbound: 0.022
[8]
  microsomal CLint at 1 µM: < 14 µL/min/mg
Rattus norvegicus [9]
  Activity: -25%
[10]
  concentration at 24 h: 4 ng/mL
[12]
  Efficacy: 82%

## Cn1cc(C(=O)Nc2ccc(-c3ccccc3)c(C(F)(F)F)c2)c(=O)c2cnc(CO)cc21
[1]
  EC50: 18 nM
[2]
  Efficacy: 106%
[3]
  EC50: > 25000 nM
[4]
  solubility: > 200 µg/mL
[5]
  Papp: 2.5 ×10⁻⁶ cm/s
[6]
  efflux ratio: 1
[7]
  fraction unbound: 0.083
[8]
  microsomal CLint at 1 µM: < 14 µL/min/mg
Rattus norvegicus [9]
  Activity: -60%
Rattus norvegicus [13]
  Activity: 88%
[10]
  concentration at 24 h: 84 ng/mL
[14]
  clearance: 5.17 mL/min/kg
[15]
  Vd: 6 L/kg
[16]
  MRT: 20 h
[17]
  AUC(0-inf): 16 µM·h
[18]
  bioavailability: 75%
[19]
  clearance: 5.17 mL/min/kg
[20]
  Vd: 5.8 L/kg
[21]
  MRT: 19 h
[22]
  AUC(0-inf): 19 µM·h
[23]
  bioavailability: 132%
[24]
  AUC(0-inf): 1630 µM·h
[25]
  bioavailability: > 93%
[26]
  clearance: 1.83 mL/min/kg
[27]
  Vd: 4.3 L/kg
[28]
  MRT: 40 h
[29]
  AUC(0-inf): 141 µM·h
[30]
  bioavailability: 67%
[31]
  half-life: 57 h
[32]
  half-life: 13 h
[11]
  Activity: < 10%

## Cn1cc(C(=O)Nc2ccc(-c3ccccc3)c(C(F)(F)F)c2)c(=O)c2cc(CO)ccc21
[1]
  EC50: 700 nM
[2]
  Efficacy: 46%
[3]
  EC50: > 25000 nM
[11]
  Activity: < 10%

## Cn1cc(C(=O)Nc2ccc(-c3ccccc3)c(C(F)(F)F)c2)c(=O)c2ccc(CCCO)cc21
[1]
  EC50: 15 nM
[2]
  Efficacy: 118%
[3]
  EC50: > 25000 nM
[11]
  Activity: < 10%

## Cn1cc(C(=O)Nc2ccc(-c3ccccc3)c(C(F)(F)F)c2)c(=O)c2cccc(CCO)c21
[1]
  EC50: 390 nM
[2]
  Efficacy: 106%
[3]
  EC50: > 25000 nM
[11]
  Activity: < 10%

## Cn1cc(C(=O)Nc2ccc(-c3ccccc3)c(C(F)(F)F)c2)c(=O)c2ccc(CCO)cc21
[1]
  EC50: 8 nM
[2]
  Efficacy: 118%
[3]
  EC50: > 25000 nM
[4]
  solubility: 6 µg/mL (≈ 12.9 µM)
[5]
  Papp: 2.2 ×10⁻⁶ cm/s
[6]
  efflux ratio: 1
[7]
  fraction unbound: 0.073
[8]
  microsomal CLint at 1 µM: < 14 µL/min/mg
Rattus norvegicus [9]
  Activity: -48%
[10]
  concentration at 24 h: 27 ng/mL
[11]
  Activity: < 10%

## Cn1cc(C(=O)Nc2ccc(-c3ccccc3)c(C(F)(F)F)c2)c(=O)c2cccc(CO)c21
[1]
  EC50: 39 nM
[2]
  Efficacy: 104%
[3]
  EC50: > 25000 nM
[11]
  Activity: < 10%
